This is an account of results in ChEMBL document CHEMBL1134940, “Highly potent non-peptidic inhibitors of the HCV NS3/NS4A serine protease” (Bioorg Med Chem Lett, 2002).

What is called Ki is the equilibrium dissociation constant of an inhibitor or competing ligand from its target.

Type in all cases: protein-complex assay, Hepacivirus hominis
Assay [1] deals with T1, Hepatitis C virus serine protease, NS3/NS4A (Hepatitis C virus, UniProt A3EZI9+D2K2A8). Nature of the assay: Inhibition of HCV serine protease NS3/NS4A in the presence of EDTA. In outline:
(§1)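 No Zn(II) added; EDTA included. Inhibitor at varying concentrations preincubated 30 min at room temperature (21–24 °C). Reaction started with the quenched-fluorescence substrate Ac-DED(Edans)EE-Abu[COO]-ASK(Dabcyl)-CONH₂.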

Assay [2] addresses T1, Hepatitis C virus serine protease, NS3/NS4A. Nature of the assay: Inhibition of HCV serine protease NS3/NS4A in the presence of Zn. In outline:
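Same setup run with ZnCl₂ added instead of EDTA. NS3 protease construct (first 183 residues; 12 nM active sites) plus the 17-residue NS4A surrogate peptide. Inhibitor at several concentrations preincubated 30 min at 21–24 °C. The Edans/Dabcyl quenched-fluorescence depsipeptide substrate was then added to start the reaction.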

Assay [3] shares this target. Nature of the assay: Inhibition of HCV serine protease NS3/NS4A in the presence of EDTA. In outline:
as §1

T1 sequence (D2K2A8 whole entry): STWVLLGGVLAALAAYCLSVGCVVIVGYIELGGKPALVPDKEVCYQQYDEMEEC
T1 sequence (A3EZI9 whole entry): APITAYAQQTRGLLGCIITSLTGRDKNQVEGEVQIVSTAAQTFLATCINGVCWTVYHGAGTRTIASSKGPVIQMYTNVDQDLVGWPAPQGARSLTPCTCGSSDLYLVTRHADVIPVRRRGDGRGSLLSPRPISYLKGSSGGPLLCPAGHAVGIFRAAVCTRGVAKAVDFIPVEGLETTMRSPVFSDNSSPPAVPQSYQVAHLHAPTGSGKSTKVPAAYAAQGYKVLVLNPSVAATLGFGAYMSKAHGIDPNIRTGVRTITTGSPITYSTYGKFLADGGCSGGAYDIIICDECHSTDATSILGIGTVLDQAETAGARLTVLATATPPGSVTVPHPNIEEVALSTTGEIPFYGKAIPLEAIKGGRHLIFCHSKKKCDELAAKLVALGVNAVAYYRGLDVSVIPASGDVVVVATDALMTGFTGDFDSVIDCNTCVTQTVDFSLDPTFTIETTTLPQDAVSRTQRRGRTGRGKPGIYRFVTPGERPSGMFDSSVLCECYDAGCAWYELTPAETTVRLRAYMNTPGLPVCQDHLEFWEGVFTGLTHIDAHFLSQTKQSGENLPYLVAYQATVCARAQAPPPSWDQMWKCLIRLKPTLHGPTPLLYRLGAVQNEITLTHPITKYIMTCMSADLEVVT

As for `COP(=O)(O)CC(NC(=O)c1ccc2nc(Cc3nc4ccc(C(N)=O)cc4[nH]3)n(C)c2c1)C(=O)O` (centres undefined), the inhibition constant (Ki) in assay [1] worked out at 38.1 µM; in assay [2] it was 1.36 µM. Turning to `CC(C)(C)Cn1c(Cc2nc3ccccc3[nH]2)nc2ccc(C(=O)NC(CP(=O)(O)O)C(=O)O)cc21` (centres undefined), the inhibitory constant (Ki) in assay [3] is above 300 µM; in assay [2], 0.61 µM. In the case of `Cn1c(Cc2nc3c(F)c(F)c(F)c(F)c3[nH]2)nc2ccc(C(=O)NC(CP(=O)(O)O)C(=O)O)cc21` (centres undefined), the inhibitory constant (Ki) in assay [3] amounted to 17 µM; in assay [2] it was 0.28 µM. As to `Cn1c(C(F)(F)c2nc3ccc(C(=O)NC(CP(=O)(O)O)C(=O)O)cc3[nH]2)nc2ccc(C(=O)NC(CP(=O)(O)O)C(=O)O)cc21` (centres undefined), the inhibitory constant (Ki) in assay [3] was 15 µM; in assay [2], 0.073 µM. Regarding `Cn1c(Cc2nc3ccc(C(=O)NC(CP(=O)(O)O)C(=O)O)cc3[nH]2)nc2ccc(C(=O)NC(CP(=O)(O)O)C(=O)O)cc21` (centres undefined), the results for the Ki in assay [3] and in assay [2] were 21 µM and 0.1 µM, respectively. `CC(c1nc2ccccc2[nH]1)c1nc2ccc(C(=O)NC(CP(=O)(O)O)C(=O)O)cc2n1C` (centres undefined): the Ki in assay [1] came to 215 µM; in assay [2], 0.23 µM. Turning to `CC(=O)NCc1nc2ccc(C(=O)NC(CP(=O)(O)O)C(=O)O)cc2n1C` (centres undefined), the values for the inhibition constant Ki in assay [1] and in assay [2] were 150 µM and 32 µM, respectively.

Consider `Cn1c(C(F)(F)c2nc3cc(F)c(F)cc3[nH]2)nc2ccc(C(=O)NC(CP(=O)(O)O)C(=O)O)cc21` (centres undefined), for which the Ki was determined as 15 µM in assay [3] and 4 µM in assay [2]. As to `Cn1c(Cc2nc3c(F)cc(F)cc3[nH]2)nc2ccc(C(=O)NC(CP(=O)(O)O)C(=O)O)cc21` (centres undefined), the results for the Ki in assay [1] and in assay [2] were 58 µM and 0.24 µM, respectively. In the same order, the values of `Cn1c(Cc2nc3cc(C(F)(F)F)ccc3[nH]2)nc2ccc(C(=O)NC(CP(=O)(O)O)C(=O)O)cc21` (centres undefined) are 70 µM and 0.41 µM. Regarding `Cc1cccc2[nH]c(C(F)(F)c3nc4ccc(C(=O)NC(CP(=O)(O)O)C(=O)O)cc4n3C)nc12` (centres undefined), the Ki in assay [3] turned out to be 66 µM; in assay [2] it was 21 µM. As for `Cn1c(Cc2nc3cc(F)ccc3[nH]2)nc2ccc(C(=O)NC(CP(=O)(O)O)C(=O)O)cc21` (centres undefined), the Ki in assay [1] was found to be 95 µM; in assay [2] it was 0.28 µM. In the same order, the values of `CC(c1nc2ccccc2[nH]1)c1nc2cccc(C(=O)NC(CP(=O)(O)O)C(=O)O)c2n1C` (centres undefined) are 181 µM and 1.2 µM. On to `Cn1c(Cc2nc3c(F)c(F)c(F)cc3[nH]2)nc2ccc(C(=O)NC(CP(=O)(O)O)C(=O)O)cc21` (centres undefined), for which the inhibitory constant (Ki) in assay [3] worked out at 21 µM; in assay [2], 0.2 µM. `CC(c1nc2ccc(C(N)=O)cc2[nH]1)c1nc2cc(C(=O)C(CP(=O)(O)O)C(=O)O)ccc2n1C` (centres undefined): the Ki in assay [1] and in assay [2] was above 300 µM throughout. For the compound `Cc1cccc2[nH]c(Cc3nc4ccc(C(=O)NC(CP(=O)(O)O)C(=O)O)cc4n3C)nc12` (centres undefined), the inhibition constant Ki in assay [3] is above 300 µM; in assay [2], 10 µM.

Turning to `Cn1c(C(F)(F)c2nc3ccc(C(=O)NC(CP(=O)(O)O)C(=O)O)cc3[nH]2)nc2ccc(C(=O)NC(CP(=O)(O)O)C(=O)NC(CP(=O)(O)O)C(=O)O)cc21` (centres undefined), the Ki in assay [3] was 1 µM; in assay [2], 0.027 µM. As to `Cn1c(C(F)(F)c2nc3c(F)c(F)cc(F)c3[nH]2)nc2ccc(C(=O)NC(CP(=O)(O)O)C(=O)O)cc21` (centres undefined), the Ki was found to be 12 µM in assay [3] and 2.9 µM in assay [2].

For `Cn1c(Cc2nc3ccc(C(=O)NC(CP(=O)(O)O)C(=O)O)cc3n2C)nc2ccccc21` (centres undefined), the Ki in assay [1] turned out to be 140 µM; in assay [2], 3.8 µM.

Regarding `Cn1c(C(F)(F)c2nc3ccccc3[nH]2)nc2ccc(C(=O)NC(CP(=O)(O)O)C(=O)NC(CP(=O)(O)O)C(=O)O)cc21` (centres undefined), the Ki is 19.6 µM in assay [3] and 0.82 µM in assay [2]. In the same order, the values of `CC(C)CCn1c(Cc2nc3ccccc3[nH]2)nc2ccc(C(=O)NC(CP(=O)(O)O)C(=O)O)cc21` (centres undefined) are above 300 µM and 0.87 µM. In the same order, the values of `COC(=O)C(CP(=O)(O)O)NC(=O)c1ccc2[nH]c(C(F)(F)c3nc4ccc(C(=O)NC(CP(=O)(O)O)C(=O)OC)cc4n3C)nc2c1` (centres undefined) are 32 µM and 0.277 µM. For `COc1cccc2[nH]c(Cc3nc4ccc(C(=O)NC(CP(=O)(O)O)C(=O)O)cc4n3C)nc12` (centres undefined), the results for the inhibition constant (Ki) in assay [3] and in assay [2] were 24 µM and 0.49 µM, respectively. Regarding `Cn1c(C(F)(F)c2nc3ccccc3[nH]2)nc2ccc(C(=O)NC(CP(=O)(O)O)C(=O)O)cc21` (centres undefined), in assay [3], the Ki stood at 1.1 µM. For `Cn1c(C(F)c2nc3c(F)c(F)cc(F)c3[nH]2)nc2ccc(C(=O)NC(CP(=O)(O)O)C(=O)O)cc21` (centres undefined), the Ki in assay [3] worked out at 72 µM; in assay [2], 0.55 µM. In the same order, the values of `Cn1c(C(F)(F)c2nc3c(F)cc(F)cc3[nH]2)nc2ccc(C(=O)NC(CP(=O)(O)O)C(=O)O)cc21` (centres undefined) are 25 µM and 1.4 µM. In the same order, the values of `Cc1ccc2nc(Cc3nc4ccc(C(=O)NC(CP(=O)(O)O)C(=O)O)cc4n3C)[nH]c2c1` (centres undefined) are 98 µM and 0.24 µM. Consider `CC(c1ncc[nH]1)c1nc2ccc(C(=O)NC(CP(=O)(O)O)C(=O)O)cc2n1C` (centres undefined), for which the Ki in assay [1] turned out to be 110 µM; in assay [2], 83 µM. As for `Cn1c(C(F)c2nc3c(F)cc(F)cc3[nH]2)nc2ccc(C(=O)NC(CP(=O)(O)O)C(=O)O)cc21` (centres undefined), the Ki in assay [3] worked out at 91 µM; in assay [2], 0.66 µM. `Cn1c(Cc2nc3ccc(C(N)=O)cc3[nH]2)nc2ccc(C(=O)NCC(=O)O)cc21`: the figures for the inhibition constant (Ki) in assay [1] and in assay [2] were above 300 µM and 68 µM, respectively. In the same order, the values of `Cn1c(Cc2nc3cc(F)c(F)cc3[nH]2)nc2ccc(C(=O)NC(CP(=O)(O)O)C(=O)O)cc21` (centres undefined) are 25 µM and 0.21 µM. Take `Cn1c(Cc2nc3ccc(O)cc3[nH]2)nc2ccc(C(=O)NC(CP(=O)(O)O)C(=O)O)cc21` (centres undefined): the inhibition constant (Ki) in assay [3] came to 250 µM; in assay [2] it was 0.19 µM. In the same order, the values of `CC(C)Cn1c(Cc2nc3ccccc3[nH]2)nc2ccc(C(=O)NC(CP(=O)(O)O)C(=O)O)cc21` (centres undefined) are above 300 µM and 0.37 µM.

In the case of `Cn1c(Cc2nc3ccccc3[nH]2)nc2ccc(C(=O)NC(CP(=O)(O)O)C(=O)O)cc21` (centres undefined), the values for the inhibitory constant (Ki) in assay [3] and in assay [2] were above 300 µM and 0.45 µM, respectively.

`Cn1c(C(F)c2nc3ccccc3[nH]2)nc2ccc(C(=O)NC(CP(=O)(O)O)C(=O)O)cc21` (centres undefined): the Ki in assay [3] came to 37 µM; in assay [2], 0.47 µM. In the same order, the values of `CC(C)n1c(Cc2nc3ccccc3[nH]2)nc2ccc(C(=O)NC(CP(=O)(O)O)C(=O)O)cc21` (centres undefined) are above 300 µM and 12 µM. In the same order, the values of `Cn1c(Cc2nc3c(F)c(F)ccc3[nH]2)nc2ccc(C(=O)NC(CP(=O)(O)O)C(=O)O)cc21` (centres undefined) are 140 µM and 0.27 µM.

Consider `Cn1c(Cc2nc3c(F)cc(F)c(F)c3[nH]2)nc2ccc(C(=O)NC(CP(=O)(O)O)C(=O)O)cc21` (centres undefined), for which the results for the Ki in assay [3] and in assay [2] were 22 µM and 0.35 µM, respectively. In the same order, the values of `COc1ccc2nc(Cc3nc4ccc(C(=O)NC(CP(=O)(O)O)C(=O)O)cc4n3C)[nH]c2c1` (centres undefined) are 187 µM and 0.2 µM.

Turning to `Cn1c(C(F)(F)c2nc3ccc(Cl)cc3[nH]2)nc2ccc(C(=O)NC(CP(=O)(O)O)C(=O)O)cc21` (centres undefined), the values for the inhibition constant Ki in assay [3] and in assay [2] were 38 µM and 2.4 µM, respectively. In the same order, the values of `Cn1c(C(F)(F)c2nc3ccc(C(N)=O)cc3[nH]2)nc2ccc(C(=O)NC(CP(=O)(O)O)C(=O)O)cc21` (centres undefined) are 74 µM and 1.2 µM. Regarding `Cn1c(Cc2nc3ccc(Cl)cc3[nH]2)nc2ccc(C(=O)NC(CP(=O)(O)O)C(=O)O)cc21` (centres undefined), the Ki in assay [1] amounted to 130 µM; in assay [2], 0.38 µM. As to `Cn1c(Cc2nc3cc(C(N)=O)ccc3[nH]2)nc2ccc(C(=O)NC(CP(=O)(O)O)C(=O)O)cc21` (centres undefined), the Ki stood at 170 µM in assay [3] and 0.2 µM in assay [2]. In the same order, the values of `O=C(NC(CP(=O)(O)O)C(=O)O)c1ccc2nc(Cc3nc4ccccc4[nH]3)n(CC3CC3)c2c1` (centres undefined) are 140 µM and 0.14 µM.

Regarding `Cn1c(C(F)(F)c2nc3cc(F)ccc3[nH]2)nc2ccc(C(=O)NC(CP(=O)(O)O)C(=O)O)cc21` (centres undefined), the figures for the inhibition constant (Ki) in assay [3] and in assay [2] were 55 µM and 1.3 µM, respectively.
